These results are taken from ChEMBL document CHEMBL1212855, “1-Azaaurones derived from the naturally occurring aurones as potential antimalarial drugs” (Bioorg Med Chem, 2010).

Each structure is given as a SMILES string. Converted amounts (≈) assume the structure as drawn.

One data set has as its system Plasmodium falciparum. Kind of data set: Antiplasmodial activity against Plasmodium falciparum FcB1/columbia infected in human erythrocytes. The data set is classed as functional, organism-based. A digest of the protocol: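 Blood stages cultured in human erythrocytes in RPMI 1640 with 5% human serum (Trager–Jensen, modified). Cultures were synchronized every 48 h by 5% D-sorbitol lysis. IC50 is the concentration giving 50% inhibition of parasite growth, with chloroquine as the control drug.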

Data set [1] deals with Plasmodium vinckei petteri. Briefly: Antimalarial activity against Plasmodium vinckei petteri infected in CD mice (Mus musculus) assessed as inhibition of parasitaemia at 10 mg/kg, intraperitoneal daily for 4 days measured on day 5. The data set is classed as functional. As to conditions: ip. A digest of the protocol:
(§1)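 Four-day suppressive test: female CD mice (mean body weight 20 2 g) infected with 10⁶ P. vinckei petteri-infected red blood cells in RPMI on day 0. Groups of five treated intraperitoneally days 0–3 at 1, 10 or 20 mg/kg/day. Controls received RPMI alone or chloroquine (1 and 10 mg/kg). Giemsa-stained tail-blood smears, at least 5000 erythrocytes counted. Inhibition % = (control − treated parasitaemia)/control × 100.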

A further data set deals with Mus musculus. Briefly: Toxicity against CD mouse at 20 mg/kg, ip qd for 4 days. It is filed as organism-based. On the set-up: dose 20 mg/kg, route intraperitoneal. The conditions noted are these: in vivo, 96 h.
Data set [2] deals with Plasmodium vinckei petteri. Briefly: Antimalarial activity against Plasmodium vinckei petteri infected in CD mice (Mus musculus) assessed as inhibition of parasitaemia at 20 mg/kg, intraperitoneal daily for 4 days measured on day 5. It is filed as functional. The conditions noted are these: ip. The essentials: as §1
In data set [3] the test system is Plasmodium vinckei petteri. Kind of data set: Antimalarial activity against Plasmodium vinckei petteri infected in CD mice (Mus musculus) assessed as inhibition of parasitaemia dosed daily for 4 days measured on day 5. The data set is classed as functional. The essentials:
as §1

Data set [4] relates to Plasmodium vinckei petteri. Kind of data set: Antimalarial activity against Plasmodium vinckei petteri infected in CD mice (Mus musculus) assessed as inhibition of parasitaemia at 1 mg/kg, intraperitoneal daily for 4 days measured on day 5. The data set is classed as functional. As to conditions: ip. The essentials: as §1

The term IC50 denotes the concentration at which inhibition is half-maximal. Read a high IC50 as lower potency. Take `COc1cc(OC)c2c(c1)O/C(=C\c1ccc(F)cc1)C2=O`: the IC50 with Plasmodium falciparum was 86.7 µM.

In the data set on Plasmodium falciparum, `Cc1ccc(/C=C2\Oc3cc(O)cc(O)c3C2=O)cc1` came in with an IC50 of 63.4 µM.

`COc1cc2c(c(OC)c1)C(=O)/C(=C/c1cc(C)c(C)cc1C)N2`: half-maximal inhibition in the data set on Plasmodium falciparum (IC50) required 5.6 µM.

Turning to `CCc1ccccc1/C=C1\Oc2cc(OC)cc(OC)c2C1=O`, half-maximal inhibition with Plasmodium falciparum (IC50) was put at 21 µM.

In turn, `COc1cc(OC)c2c(c1)O/C(=C\c1ccc(C(C)(C)C)cc1)C2=O` gave an IC50 with Plasmodium falciparum of 13.3 µM.

For the molecule `CCCCc1ccc(/C=C2\Oc3cc(OC)cc(OC)c3C2=O)cc1`, inhibition with Plasmodium falciparum was half-maximal at 11.8 µM (IC50).

For the molecule `COc1cc(OC)c2c(c1)O/C(=C\c1ccc(Br)cc1)C2=O`, 49.8 µM corresponded to half-maximal inhibition in the data set on Plasmodium falciparum (IC50).

For `COc1cc(OC)c2c(c1)O/C(=C\c1ccc(-c3ccccc3)cc1)C2=O`, the IC50 with Plasmodium falciparum was 234 µM.

Turning to `COc1cc(OC)c2c(c1)O/C(=C\c1ccc(-c3ccncc3)cc1)C2=O`, the half-inhibitory concentration (IC50) in the data set with Plasmodium falciparum came to 85 µM.

For `COc1cc2c(c(OC)c1)C(=O)/C(=C/c1ccc(Br)cc1)N2`, the IC50 in the data set with Plasmodium falciparum amounted to 49.8 µM.

`COc1cc2c(c(OC)c1)C(=O)/C(=C/c1ccccc1Cl)N2`: it took 9.9 µM to reach half-maximal inhibition in the data set on Plasmodium falciparum (IC50).

With `COc1cc2c(c(OC)c1)C(=O)/C(=C/c1cc(Cl)ccc1Cl)N2`, inhibition in the data set with Plasmodium falciparum was half-maximal at 8.4 µM (IC50).

In turn, `CCc1ccccc1/C=C1\Nc2cc(OC)cc(OC)c2C1=O` showed an IC50 in the data set with Plasmodium falciparum of 12.8 µM.

Consider `COc1cc2c(c(OC)c1)C(=O)/C(=C/c1c(C)cccc1C)N2`, for which the 50% inhibitory concentration (IC50) in the data set on Plasmodium falciparum was determined as 9.1 µM.

For `COc1cc2c(c(OC)c1)C(=O)/C(=C/c1ccc(C)cc1C)N2`, the IC50 in the data set with Plasmodium falciparum was determined as 3.6 µM.

As to `COc1cc2c(c(OC)c1)C(=O)/C(=C/c1c(C)c(C)cc(C)c1C)N2`, the IC50 in the data set on Plasmodium falciparum was determined as 8.9 µM.

Take `COc1cc2c(c(OC)c1)C(=O)/C(=C/c1ccc(C(C)C)cc1)N2`: in the data set on Plasmodium falciparum, the IC50 amounted to 4.4 µM.

Turning to `COc1cc2c(c(OC)c1)C(=O)/C(=C/c1ccc(C(C)(C)C)cc1)N2`, half-maximal inhibition in the data set with Plasmodium falciparum (IC50) was put at 7.2 µM.

In turn, `CCCCc1ccc(/C=C2\Nc3cc(OC)cc(OC)c3C2=O)cc1` gave an IC50 with Plasmodium falciparum of 4.1 µM.

For the molecule `C#Cc1ccc(/C=C2\Nc3cc(OC)cc(OC)c3C2=O)cc1`, in the data set with Plasmodium falciparum, it took 13.4 µM to reach half-maximal inhibition (IC50).

`COc1ccc(/C=C2\Nc3cc(OC)cc(OC)c3C2=O)c(OC)c1` showed a 50% inhibitory concentration (IC50) in the data set on Plasmodium falciparum of 5 µM.

In the data set on Plasmodium falciparum, `COc1cc(OC)c(/C=C2\Nc3cc(OC)cc(OC)c3C2=O)c(OC)c1` registered an IC50 of 1.9 µM.

With `COc1cc2c(c(OC)c1)C(=O)/C(=C/c1cc(OC)c(OC)c(OC)c1)N2`, inhibition with Plasmodium falciparum was half-maximal at 1.9 µM (IC50).

Take `COc1cc2c(c(OC)c1)C(=O)/C(=C/c1ccc(SC)cc1)N2`: the IC50 in the data set with Plasmodium falciparum worked out at 6.7 µM.

On to `COc1cc2c(c(OC)c1)C(=O)/C(=C/c1ccc(N3CCOCC3)cc1)N2`, for which the IC50 in the data set with Plasmodium falciparum was determined as 8.9 µM.

On to `COc1cc2c(c(OC)c1)C(=O)/C(=C/c1ccc(N(C)C)cc1)N2`, for which inhibition in the data set on Plasmodium falciparum was half-maximal at 3.7 µM (IC50).

Regarding `CCc1ccc(/C=C2\Oc3cc(O)ccc3C2=O)cc1`, the IC50 in the data set on Plasmodium falciparum was 28 µM.

One may read the inhibition in vivo as the change of the read-out against control, counted positive when it falls. Consider `CCc1ccc(/C=C2\Nc3cc(OC)cc(OC)c3C2=O)cc1`, for which the inhibition in vivo at 10 mg/kg in data set [1] amounted to 17%. Half-maximal inhibition in the data set with Plasmodium falciparum (IC50) required 1 µM. The Activity entry with Mus musculus was “Non-toxic”. The inhibition in vivo at 20 mg/kg in data set [2] came to 0%. In addition, in data set [3], the ED50 is greater than 20 mg/kg. For the same molecule, in data set [4], the inhibition in vivo at 1 mg/kg was 3%.

On to `COc1cc2c(c(OC)c1)C(=O)/C(=C/c1ccc(Cl)cc1)N2`, for which the IC50 with Plasmodium falciparum is 17 µM.

Take `COc1cc2c(c(OC)c1)C(=O)/C(=C/c1c(F)cccc1Cl)N2`: in the data set on Plasmodium falciparum, half-maximal inhibition (IC50) was put at 9 µM.

`COc1cc(OC)c2c(c1)O/C(=C\c1ccccc1)C2=O` gave an IC50 with Plasmodium falciparum of 60.3 µM.

`CCc1ccccc1/C=C1\Oc2cc(O)cc(O)c2C1=O` registered an IC50 with Plasmodium falciparum of 114 µM.

On to `O=C1/C(=C/c2ccccc2)Oc2cc(O)cc(O)c21`, for which, in the data set with Plasmodium falciparum, the midpoint of inhibition, the IC50, lay at 94.5 µM.

Molecule `O=C1/C(=C/c2ccc(O)cc2)Oc2cc(O)ccc21` gave an IC50 in the data set with Plasmodium falciparum of 130 µM.

Molecule `COc1ccc(/C=C2\Oc3cc(OC)cc(OC)c3C2=O)cc1` [4,4',6-TRIMETHOXY-AURONE] displayed an IC50 with Plasmodium falciparum of 11 µM.

Regarding `CCN(CC)CCCC(C)Nc1ccnc2cc(Cl)ccc12` (stereo not drawn) [CHLOROQUINE], in data set [1], the inhibition in vivo at 10 mg/kg stood at 100%. For the same molecule, the ED50 in data set [3] came to 5000 µg/mL (≈ 15.6 mM). In data set [4], the inhibition in vivo at 1 mg/kg worked out at 0%.
